Test [1] deals with Serine/threonine-protein kinase MRCK beta (Homo sapiens) (UniProt Q9Y5S2). Put plainly: Inhibition of MRCKB at 1 uM.
Test [2] has as its target Protein-tyrosine kinase 2-beta (Homo sapiens) (UniProt Q14289). Put plainly: Inhibition of PYK2 at 1 uM. The essentials:
(§1)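 Single-concentration screen on the Ambit KINOMEscan platform, run against a panel of 250–400 kinases. Per-kinase inhibition was also summarized as S(90), the fraction of kinases inhibited by more than 90%.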

Test [3] has as its target Non-receptor tyrosine-protein kinase TYK2 (Homo sapiens) (UniProt P29597). Put plainly: Inhibition of TYK2 JH1 catalytic domain at 1 uM. The essentials:
as §1

The target of test [4] is T1, Activin receptor type-1 (Homo sapiens) (UniProt Q04771).
T1 sequence (whole entry): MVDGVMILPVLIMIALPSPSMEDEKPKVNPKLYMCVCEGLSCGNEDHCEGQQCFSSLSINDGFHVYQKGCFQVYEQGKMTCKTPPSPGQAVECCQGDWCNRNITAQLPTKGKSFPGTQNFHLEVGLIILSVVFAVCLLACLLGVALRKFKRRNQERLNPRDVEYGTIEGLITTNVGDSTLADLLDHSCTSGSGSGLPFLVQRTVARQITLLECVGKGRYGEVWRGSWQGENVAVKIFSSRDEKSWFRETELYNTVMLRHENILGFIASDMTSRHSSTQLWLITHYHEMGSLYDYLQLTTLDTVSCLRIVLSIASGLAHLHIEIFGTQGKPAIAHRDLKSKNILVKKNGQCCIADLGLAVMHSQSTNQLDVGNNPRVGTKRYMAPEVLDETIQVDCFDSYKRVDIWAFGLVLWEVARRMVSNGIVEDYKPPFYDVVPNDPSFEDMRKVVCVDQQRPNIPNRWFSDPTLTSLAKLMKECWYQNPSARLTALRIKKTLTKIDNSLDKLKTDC
The test is described as follows: Inhibition of ACVR1 at 1 uM. The essentials:
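Ambit KINOMEscan screen at a single concentration across a 250–400 kinase panel, recorded as percent inhibition. Selectivity was expressed as S(90), the fraction of kinases inhibited >90%.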

Test [5] deals with Death-associated protein kinase 2 (Homo sapiens) (UniProt Q9UIK4). The test is described as follows: Inhibition of DAPK2 at 1 uM. The essentials:
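Single-concentration screen using Ambit Bioscience KINOMEscan technology across a panel of 250–400 kinases. Per-kinase inhibition from this screen was summarized as S(90), the fraction of kinases inhibited by more than 90%.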

For test [6], the target named is T2, MAP kinase-activated protein kinase 5 (Homo sapiens) (UniProt Q8IW41).
T2 sequence (whole entry): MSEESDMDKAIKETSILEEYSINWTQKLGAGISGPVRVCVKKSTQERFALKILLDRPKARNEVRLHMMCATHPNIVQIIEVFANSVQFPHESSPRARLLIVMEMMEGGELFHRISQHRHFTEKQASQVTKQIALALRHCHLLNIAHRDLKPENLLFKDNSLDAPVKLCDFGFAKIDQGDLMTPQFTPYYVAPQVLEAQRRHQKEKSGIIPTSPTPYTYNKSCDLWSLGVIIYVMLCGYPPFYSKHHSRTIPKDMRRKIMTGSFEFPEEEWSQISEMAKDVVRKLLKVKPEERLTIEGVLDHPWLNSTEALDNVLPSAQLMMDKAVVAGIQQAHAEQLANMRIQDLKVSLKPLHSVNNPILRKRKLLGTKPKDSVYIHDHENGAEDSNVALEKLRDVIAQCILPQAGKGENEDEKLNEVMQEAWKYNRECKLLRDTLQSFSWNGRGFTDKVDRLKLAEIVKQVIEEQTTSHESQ
The test is described as follows: Inhibition of MAPKAPK5 at 1 uM.

The target in test [7] is Microtubule-associated serine/threonine-protein kinase 1 (Homo sapiens) (UniProt Q9Y2H9). The test is described as follows: Inhibition of MAST1 at 1 uM.
Chain of Microtubule-associated serine/threonine-protein kinase 1 (Homo sapiens) (Q9Y2H9 whole entry, looked up, canonical isoform): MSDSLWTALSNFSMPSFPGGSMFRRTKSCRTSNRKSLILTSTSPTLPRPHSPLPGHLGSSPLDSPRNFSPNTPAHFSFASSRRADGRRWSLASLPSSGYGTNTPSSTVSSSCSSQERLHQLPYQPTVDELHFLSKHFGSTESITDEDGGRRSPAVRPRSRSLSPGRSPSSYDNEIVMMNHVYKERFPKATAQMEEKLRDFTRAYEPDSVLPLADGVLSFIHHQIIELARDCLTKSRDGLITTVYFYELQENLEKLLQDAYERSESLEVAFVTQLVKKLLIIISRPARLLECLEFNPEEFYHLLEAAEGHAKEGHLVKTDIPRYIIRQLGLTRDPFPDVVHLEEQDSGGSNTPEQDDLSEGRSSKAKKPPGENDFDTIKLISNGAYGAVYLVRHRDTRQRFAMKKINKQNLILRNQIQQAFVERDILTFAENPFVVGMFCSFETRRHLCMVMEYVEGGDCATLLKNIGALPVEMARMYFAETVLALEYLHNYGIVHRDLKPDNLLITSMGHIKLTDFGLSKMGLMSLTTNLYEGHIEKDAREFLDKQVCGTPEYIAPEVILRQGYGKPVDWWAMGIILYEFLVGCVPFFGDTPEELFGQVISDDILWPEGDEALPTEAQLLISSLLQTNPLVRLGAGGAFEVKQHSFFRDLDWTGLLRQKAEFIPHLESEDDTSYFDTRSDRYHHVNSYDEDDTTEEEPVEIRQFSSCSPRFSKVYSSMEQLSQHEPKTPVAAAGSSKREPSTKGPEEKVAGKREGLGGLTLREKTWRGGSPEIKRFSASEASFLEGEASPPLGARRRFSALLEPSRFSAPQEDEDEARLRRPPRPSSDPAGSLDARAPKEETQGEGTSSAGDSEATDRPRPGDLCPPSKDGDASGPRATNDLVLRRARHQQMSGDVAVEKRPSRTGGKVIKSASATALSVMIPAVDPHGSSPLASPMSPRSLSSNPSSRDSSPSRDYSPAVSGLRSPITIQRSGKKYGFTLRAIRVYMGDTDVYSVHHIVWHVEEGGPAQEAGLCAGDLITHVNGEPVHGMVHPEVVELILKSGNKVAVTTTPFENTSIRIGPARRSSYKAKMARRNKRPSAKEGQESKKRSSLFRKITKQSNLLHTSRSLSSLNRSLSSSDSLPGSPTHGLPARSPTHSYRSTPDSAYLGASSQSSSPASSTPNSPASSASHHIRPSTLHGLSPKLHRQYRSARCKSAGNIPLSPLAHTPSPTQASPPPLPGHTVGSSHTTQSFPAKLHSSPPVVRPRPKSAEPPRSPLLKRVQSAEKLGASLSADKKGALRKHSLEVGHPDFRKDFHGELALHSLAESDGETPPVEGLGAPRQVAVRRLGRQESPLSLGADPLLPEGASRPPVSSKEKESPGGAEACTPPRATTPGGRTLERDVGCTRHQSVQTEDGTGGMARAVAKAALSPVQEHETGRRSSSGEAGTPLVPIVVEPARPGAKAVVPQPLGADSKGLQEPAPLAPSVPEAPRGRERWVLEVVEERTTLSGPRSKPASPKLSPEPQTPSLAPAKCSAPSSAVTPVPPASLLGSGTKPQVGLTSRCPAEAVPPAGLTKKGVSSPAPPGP
In test [8] the target is T3, Phosphatidylinositol 4,5-bisphosphate 3-kinase catalytic subunit delta isoform (Homo sapiens) (UniProt O00329).
T3 sequence (whole entry): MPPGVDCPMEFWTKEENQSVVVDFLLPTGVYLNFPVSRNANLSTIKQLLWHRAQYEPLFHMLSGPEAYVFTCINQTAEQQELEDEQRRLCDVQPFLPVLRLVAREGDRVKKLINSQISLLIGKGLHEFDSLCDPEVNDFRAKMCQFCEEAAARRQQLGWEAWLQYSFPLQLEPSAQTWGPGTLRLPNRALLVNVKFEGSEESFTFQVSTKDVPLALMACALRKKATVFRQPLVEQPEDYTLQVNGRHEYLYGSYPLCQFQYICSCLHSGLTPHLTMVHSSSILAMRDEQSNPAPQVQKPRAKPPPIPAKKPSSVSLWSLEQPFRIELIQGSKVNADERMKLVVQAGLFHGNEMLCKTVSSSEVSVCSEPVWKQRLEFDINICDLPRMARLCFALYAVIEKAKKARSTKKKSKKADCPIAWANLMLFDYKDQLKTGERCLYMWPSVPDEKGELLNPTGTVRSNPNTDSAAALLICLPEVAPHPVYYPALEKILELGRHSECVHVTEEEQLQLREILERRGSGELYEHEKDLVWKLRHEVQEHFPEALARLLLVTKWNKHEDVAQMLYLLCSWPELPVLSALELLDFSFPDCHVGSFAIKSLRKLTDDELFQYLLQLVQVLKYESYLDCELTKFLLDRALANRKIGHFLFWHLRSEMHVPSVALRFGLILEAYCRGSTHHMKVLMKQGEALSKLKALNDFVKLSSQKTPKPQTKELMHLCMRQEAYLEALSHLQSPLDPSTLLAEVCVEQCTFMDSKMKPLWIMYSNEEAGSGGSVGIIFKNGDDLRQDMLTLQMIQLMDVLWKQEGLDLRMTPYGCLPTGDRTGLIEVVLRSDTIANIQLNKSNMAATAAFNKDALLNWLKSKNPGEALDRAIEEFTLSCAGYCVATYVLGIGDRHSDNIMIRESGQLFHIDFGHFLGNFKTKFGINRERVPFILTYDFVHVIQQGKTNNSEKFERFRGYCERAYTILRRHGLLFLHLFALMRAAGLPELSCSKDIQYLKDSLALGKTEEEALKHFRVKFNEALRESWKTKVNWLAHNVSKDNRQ
Put plainly: Inhibition of PIK3CD at 1 uM.

In test [9] the test system is Proto-oncogene tyrosine-protein kinase receptor Ret (Homo sapiens), P07949 [M918T]. Put plainly: Inhibition of RET M918T mutant at 1 uM.
Chain of Proto-oncogene tyrosine-protein kinase receptor Ret (Homo sapiens), P07949 [M918T] (P07949 whole entry M918T): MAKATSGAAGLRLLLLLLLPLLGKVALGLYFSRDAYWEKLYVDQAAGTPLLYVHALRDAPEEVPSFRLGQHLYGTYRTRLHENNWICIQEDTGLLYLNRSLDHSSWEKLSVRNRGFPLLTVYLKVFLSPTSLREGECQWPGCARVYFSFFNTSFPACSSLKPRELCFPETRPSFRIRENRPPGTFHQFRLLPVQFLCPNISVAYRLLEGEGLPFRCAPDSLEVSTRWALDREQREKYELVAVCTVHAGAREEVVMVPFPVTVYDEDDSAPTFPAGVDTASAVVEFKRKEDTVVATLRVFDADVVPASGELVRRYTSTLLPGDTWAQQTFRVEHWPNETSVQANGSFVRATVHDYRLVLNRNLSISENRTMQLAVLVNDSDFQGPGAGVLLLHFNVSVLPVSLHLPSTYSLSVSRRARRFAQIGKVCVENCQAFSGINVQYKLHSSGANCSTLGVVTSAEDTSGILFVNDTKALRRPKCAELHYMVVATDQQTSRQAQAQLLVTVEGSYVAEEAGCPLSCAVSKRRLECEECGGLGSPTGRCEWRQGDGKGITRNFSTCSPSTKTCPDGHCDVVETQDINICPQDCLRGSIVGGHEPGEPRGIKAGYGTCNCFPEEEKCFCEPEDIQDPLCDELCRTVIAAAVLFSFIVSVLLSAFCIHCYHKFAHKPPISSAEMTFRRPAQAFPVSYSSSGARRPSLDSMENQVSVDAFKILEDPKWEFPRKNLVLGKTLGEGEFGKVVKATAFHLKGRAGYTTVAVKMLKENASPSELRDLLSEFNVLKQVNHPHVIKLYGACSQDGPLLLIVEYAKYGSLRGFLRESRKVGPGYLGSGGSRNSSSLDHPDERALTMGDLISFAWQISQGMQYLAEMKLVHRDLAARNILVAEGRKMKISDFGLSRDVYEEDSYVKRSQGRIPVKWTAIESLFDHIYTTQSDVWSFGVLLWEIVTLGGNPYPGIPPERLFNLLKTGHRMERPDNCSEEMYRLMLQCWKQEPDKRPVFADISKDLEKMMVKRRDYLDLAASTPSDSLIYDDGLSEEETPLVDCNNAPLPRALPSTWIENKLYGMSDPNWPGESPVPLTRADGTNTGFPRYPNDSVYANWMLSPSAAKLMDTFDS
The target in test [10] is Rho-associated protein kinase 1 (Homo sapiens) (UniProt Q13464). The test is described as follows: Inhibition of ROCK1 at 1 uM.

Among the data in ChEMBL document CHEMBL1165965, “Synthesis and structure-activity relationships of 1,2,3,4-tetrahydropyrido[2,3-b]pyrazines as potent and selective inhibitors of the anaplastic lymphoma kinase” (Bioorg Med Chem, 2010) are inhibition values, retold here.

Chain of Death-associated protein kinase 2 (Homo sapiens) (Q9UIK4 whole entry, looked up): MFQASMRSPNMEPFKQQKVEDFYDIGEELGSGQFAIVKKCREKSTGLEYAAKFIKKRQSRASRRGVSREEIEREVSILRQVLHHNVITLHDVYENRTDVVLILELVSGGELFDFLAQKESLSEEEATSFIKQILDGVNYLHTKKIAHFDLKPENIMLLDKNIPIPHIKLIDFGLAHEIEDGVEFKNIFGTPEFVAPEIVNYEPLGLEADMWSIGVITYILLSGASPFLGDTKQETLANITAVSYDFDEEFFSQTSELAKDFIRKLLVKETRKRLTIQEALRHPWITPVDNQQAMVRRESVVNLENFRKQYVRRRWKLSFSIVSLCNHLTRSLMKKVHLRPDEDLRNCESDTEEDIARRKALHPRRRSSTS
Chain of Non-receptor tyrosine-protein kinase TYK2 (Homo sapiens) (P29597 whole entry, the tested form may be a part): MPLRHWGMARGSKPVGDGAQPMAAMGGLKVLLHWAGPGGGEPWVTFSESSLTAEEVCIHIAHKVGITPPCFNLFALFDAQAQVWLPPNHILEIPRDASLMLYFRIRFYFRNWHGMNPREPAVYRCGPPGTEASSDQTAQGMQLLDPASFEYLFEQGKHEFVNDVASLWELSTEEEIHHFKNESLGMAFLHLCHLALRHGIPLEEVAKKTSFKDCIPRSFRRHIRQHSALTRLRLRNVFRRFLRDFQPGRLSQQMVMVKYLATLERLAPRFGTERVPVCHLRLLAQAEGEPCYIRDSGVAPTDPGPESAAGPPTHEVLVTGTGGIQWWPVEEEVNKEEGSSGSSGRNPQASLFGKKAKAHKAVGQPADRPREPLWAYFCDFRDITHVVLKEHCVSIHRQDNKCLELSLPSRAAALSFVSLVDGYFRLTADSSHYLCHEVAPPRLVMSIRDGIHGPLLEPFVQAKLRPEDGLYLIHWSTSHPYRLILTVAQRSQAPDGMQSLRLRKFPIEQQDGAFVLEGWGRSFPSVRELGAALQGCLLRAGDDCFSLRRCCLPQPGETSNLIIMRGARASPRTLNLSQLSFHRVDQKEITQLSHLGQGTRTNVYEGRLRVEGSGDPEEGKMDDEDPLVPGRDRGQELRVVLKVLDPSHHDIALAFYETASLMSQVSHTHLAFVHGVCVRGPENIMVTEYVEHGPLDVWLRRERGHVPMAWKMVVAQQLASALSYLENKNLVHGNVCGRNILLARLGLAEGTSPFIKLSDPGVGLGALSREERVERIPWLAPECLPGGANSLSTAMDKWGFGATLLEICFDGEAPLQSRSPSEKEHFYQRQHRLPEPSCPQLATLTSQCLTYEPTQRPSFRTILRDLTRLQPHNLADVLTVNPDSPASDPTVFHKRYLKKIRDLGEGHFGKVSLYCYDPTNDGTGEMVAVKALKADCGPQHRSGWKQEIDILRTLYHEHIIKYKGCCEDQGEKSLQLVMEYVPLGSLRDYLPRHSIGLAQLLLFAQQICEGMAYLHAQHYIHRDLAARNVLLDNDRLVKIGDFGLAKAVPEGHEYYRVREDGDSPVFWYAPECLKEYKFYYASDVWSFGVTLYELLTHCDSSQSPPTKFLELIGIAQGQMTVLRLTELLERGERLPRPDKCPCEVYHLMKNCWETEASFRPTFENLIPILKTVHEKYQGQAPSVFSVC

For the molecule `O=C(c1ccc(-c2cnc3c(c2)N(Cc2cc(Cl)ccc2C(F)(F)F)CCN3)cc1)N1CCCCC1`, the inhibition in test [1], in [2], in [3], in test [4] and in test [5] was below 50% in each case.
For `CN1CCN(c2ccc(-c3cnc4c(c3)N(Cc3c(F)ccc(F)c3Cl)CCN4)cn2)CC1`, the inhibition in test [6], in test [7], in [1], in test [8], in [2] and in test [9] was below 50% in each case. Further, the inhibition in test [10], in test [3], in test [4] and in [5] was below 50% in each case.
Consider `COC1CCN(C(=O)c2ccc(-c3cnc4c(c3)N(Cc3cc(Cl)ccc3C(F)(F)F)CCN4)cc2)CC1`, for which the inhibition (in general, the percentage by which the read-out fell short of the control) in [1] was below 50%; in test [2], 68%; in test [3], below 50%; in [4] it was below 50%; in test [5], below 50%.
On to `O=C(O)c1ccc(-c2cnc3c(c2)N(Cc2cc(Cl)ccc2C(F)(F)F)CCN3)cc1`, for which the inhibition in test [1], in test [2], in test [3], in [4] and in [5] was below 50% each time.
In the case of `FC(F)(F)c1ccc(Cl)cc1CN1CCNc2ncc(-c3ccnc(N4CCNCC4)c3)cc21`, the inhibition is below 50% in test [6]; below 50% in test [7]; below 50% in [1]; below 50% in [8]; 87% in [2]; 67% in test [9]. Further, the inhibition in test [10] is below 50%; in test [3] it was 72%; in test [4], below 50%; in [5], below 50%.
Take `CN1CCN(c2ccc(-c3cnc4c(c3)N(Cc3cc(Cl)ccc3Cl)CCN4)cn2)CC1`: the inhibition in [6], in test [7], in test [1], in [8], in [2] and in test [9] was below 50% in each case. For the same molecule, the inhibition in test [10], in test [3], in test [4] and in test [5] was below 50% throughout.
With `O=C(c1ccc(-c2cnc3c(c2)N(Cc2cc(Cl)ccc2C(F)(F)F)CCN3)cc1)N1CCC(N2CCCC2)CC1`, the inhibition in test [1] is below 50%; in test [2], 90.8%; in [3] it was below 50%; in test [4] it was below 50%; in [5] it was below 50%.
For `CN1CCN(c2ccc(-c3cnc4c(c3)N(Cc3cc(Cl)ccc3C(F)(F)F)CCN4)cn2)CC1`, the inhibition in [6] is below 50%; in test [7] it was below 50%; in test [1], below 50%; in test [8] it was below 50%; in [2], 71%; in test [9], below 50%. Also, the inhibition is below 50% in test [10], 79% in [3], below 50% in test [4] and below 50% in [5].
`CC(=O)N1CCN(c2cc(-c3cnc4c(c3)N(Cc3cc(Cl)ccc3C(F)(F)F)CCN4)ccn2)CC1`: the inhibition is below 50% in [6]; below 50% in test [7]; below 50% in [1]; below 50% in test [8]; 84% in test [2]; below 50% in [9]. Further, the inhibition was below 50% in test [10], 72% in test [3], below 50% in test [4] and below 50% in [5].
Take `CN1CCN(c2ccc(-c3cnc4c(c3)N(Cc3cc(F)ccc3F)CCN4)cn2)CC1`: the inhibition in [6], in test [7], in test [1], in test [8], in test [2] and in [9] was below 50% each time. In addition, the inhibition in test [10], in test [3], in test [4] and in test [5] was below 50% in each case.
